Data as given in ChEMBL document CHEMBL3352289, “Potent and selective MAO-B inhibitory activity: amino- versus nitro-3-arylcoumarin derivatives” (Bioorg Med Chem Lett, 2015).

How the values were obtained:
[1] = biological target: Amine oxidase [flavin-containing] B (Homo sapiens) (UniProt P27338); assay: Reversible inhibition of human recombinant MAOB expressed in BTI-TN-5B1-4 cells assessed as AUF/t ratio at 2.5 nM by effective dilution method relative to untreated control; set-up: scale not given: the % may be the effect or the level left; conditions: BTI-TN-5B1-4, human
Homo sapiens = organism: Homo sapiens; assay: Selectivity index, ratio of IC50 for human recombinant MAOA to IC50 for human recombinant MAOB
Summary of the method: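 Ratio of IC50 (hMAO-A) to IC50 (hMAO-B). Both come from the Amplex Red/p-tyramine H2O2 assay with recombinant insect-cell microsomal isoforms. Each IC50 is the mean of five experiments. Where an IC50 was not reached at the highest concentration tested (100), that IC50 was taken as greater than 100.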

[2] = biological target: T1, Amine oxidase [flavin-containing] B (Homo sapiens, UniProt P27338); type: cell-based, BTI-TN-5B1-4
T1 sequence (P27338 whole entry): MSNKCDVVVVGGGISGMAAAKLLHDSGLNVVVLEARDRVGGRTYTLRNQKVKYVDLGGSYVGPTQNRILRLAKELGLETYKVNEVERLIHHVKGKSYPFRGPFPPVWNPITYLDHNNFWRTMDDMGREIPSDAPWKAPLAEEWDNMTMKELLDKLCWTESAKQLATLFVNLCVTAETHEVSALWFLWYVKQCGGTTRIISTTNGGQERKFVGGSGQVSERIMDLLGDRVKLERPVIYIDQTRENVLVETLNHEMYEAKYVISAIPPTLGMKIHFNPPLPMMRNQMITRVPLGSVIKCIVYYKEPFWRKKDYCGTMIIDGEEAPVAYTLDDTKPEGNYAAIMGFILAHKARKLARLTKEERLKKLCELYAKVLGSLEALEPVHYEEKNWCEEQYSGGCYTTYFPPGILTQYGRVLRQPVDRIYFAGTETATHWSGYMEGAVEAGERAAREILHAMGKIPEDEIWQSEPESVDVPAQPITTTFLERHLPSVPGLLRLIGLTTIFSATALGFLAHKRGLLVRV

[3] = Permeability by PAMPA method; type: ADME; conditions: read-out: Peff
Summary of the method: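 PAMPA-BBB assay. A PVDF filter was coated with porcine brain lipid in dodecane (20 mg/mL). Compound at 100 µg/mL in PBS pH 7.4/ethanol 70:30 was placed in the donor wells, with the same buffer in the acceptor wells. Plates were incubated 240 min at 25 °C, and acceptor concentration was read by UV-vis at five wavelengths, four wells, ≥3 runs, mean ± SD. Ten reference drugs validated each run.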

[4] = biological target: T2, Amine oxidase [flavin-containing] A (Homo sapiens, UniProt P21397); assay: Inhibition of human recombinant MAOA expressed in BTI-TN-5B1-4 cells using p-tyramine substrate assessed as reduction in H2O2 production; type: cell-based
T2 sequence (P21397 whole entry): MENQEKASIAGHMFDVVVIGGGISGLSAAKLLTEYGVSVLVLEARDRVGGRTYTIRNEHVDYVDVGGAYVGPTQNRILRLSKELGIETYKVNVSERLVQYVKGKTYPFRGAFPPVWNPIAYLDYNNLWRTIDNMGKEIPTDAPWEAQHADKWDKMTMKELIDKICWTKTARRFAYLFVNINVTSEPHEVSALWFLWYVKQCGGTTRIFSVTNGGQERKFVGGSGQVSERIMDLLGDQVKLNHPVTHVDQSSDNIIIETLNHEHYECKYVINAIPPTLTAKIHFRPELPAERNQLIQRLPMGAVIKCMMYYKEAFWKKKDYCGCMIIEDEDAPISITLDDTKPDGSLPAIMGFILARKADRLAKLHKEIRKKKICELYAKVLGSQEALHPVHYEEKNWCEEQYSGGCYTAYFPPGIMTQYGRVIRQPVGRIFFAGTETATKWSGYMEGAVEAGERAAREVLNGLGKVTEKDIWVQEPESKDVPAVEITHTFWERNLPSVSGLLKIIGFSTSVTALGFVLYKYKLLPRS

[5] = Octanol/water partition coefficient, log P of the compound; type: physicochemical
[6] = biological target: T2, Amine oxidase [flavin-containing] A; assay: Inhibition of human recombinant MAOA expressed in BTI-TN-5B1-4 cells using p-tyramine substrate assessed as reduction in H2O2 production at 100 uM; type: cell-based; conditions: bti-tn-5b1-4, 100 µM
[7] = biological target: T2, Amine oxidase [flavin-containing] A; assay: Reversible inhibition of human recombinant MAOA expressed in BTI-TN-5B1-4 cells assessed as AUF/t ratio at 20 nM by effective dilution method relative to untreated control; type: cell-based; set-up: scale not given: the % may be the effect or the level left; conditions: BTI-TN-5B1-4, human; read-out: Activity
[8] = biological target: T1, Amine oxidase [flavin-containing] B; assay: Inhibition of human recombinant MAOB expressed in BTI-TN-5B1-4 cells using p-tyramine substrate assessed as reduction in H2O2 production at 100 uM; type: cell-based; conditions: bti-tn-5b1-4, 100 µM
Summary of the method: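 Microsomal hMAO-B from BTI-TN-5B1-4 insect cells infected with recombinant baculovirus. Enzyme, dosed to oxidise 165 pmol p-tyramine/min, was preincubated with drug in 0.05 M sodium phosphate pH 7.4 (DMSO ≤1%) for 15 min at 37 °C. Reaction started with Amplex Red, 1 U/mL HRP and 1 mM p-tyramine. Resorufin fluorescence (ex 545/em 590 nm) read over 15 min at 37 °C, minus enzyme-free background, versus vehicle control.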

Cc1ccc2oc(=O)c(-c3ccc([N+](=O)[O-])cc3)cc2c1
activity at 0.0025 µM [1]: 80% | Ratio IC50 (Homo sapiens): 2090 | IC50 ([2]; read-out: IC50): 2.1 nM | Papp [3]: 10.5 ×10⁻⁶ cm/s | IC50 ([4]; read-out: IC50): 4.18 µM | logP [5]: 4.12

Cc1ccc2oc(=O)c(-c3cccc([N+](=O)[O-])c3)cc2c1
Ratio IC50 (Homo sapiens): > 16700 | IC50 ([2]; read-out: IC50): 6 nM | IC50 ([4]; bti-tn-5b1-4): Not Active | inhibition (INH) [6]: Not Active | logP [5]: 4.1

C#CCN(C)[C@H](C)Cc1ccccc1 [SELEGILINE]
activity at 0.02 µM [7]: 8.51%

Cc1ccc2oc(=O)c(-c3cccc(N)c3)cc2c1
Ratio IC50 (Homo sapiens): > 50000 | IC50 ([2]; read-out: IC50): 2.2 nM | IC50 ([4]; bti-tn-5b1-4): Not Active | inhibition (INH) [6]: Not Active | logP [5]: 3.21

Cc1ccc2oc(=O)c(-c3ccc(N)cc3)cc2c1
Ratio IC50 (Homo sapiens): > 25000 | IC50 ([2]; read-out: IC50): 4.1 nM | IC50 ([4]; bti-tn-5b1-4): Not Active | inhibition (INH) [6]: Not Active | logP [5]: 3.24

O=C(NCCN1CCOCC1)c1ccc(Cl)cc1 [MOCLOBEMIDE]
IC50 ([2]; bti-tn-5b1-4): Not Active | inhibition (INH) [8]: Not Active | logP [5]: 1.68

Cc1ccc2oc(=O)c(-c3ccccc3N)cc2c1
Ratio IC50 (Homo sapiens): > 46 | IC50 ([2]; read-out: IC50): 2170 nM | IC50 ([4]; bti-tn-5b1-4): Not Active | inhibition (INH) [6]: Not Active | logP [5]: 3.6

Cc1ccc2oc(=O)c(-c3ccccc3[N+](=O)[O-])cc2c1
Ratio IC50 (Homo sapiens): > 18 | IC50 ([2]; read-out: IC50): 5520 nM | IC50 ([4]; bti-tn-5b1-4): Not Active | inhibition (INH) [6]: Not Active | logP [5]: 4.07
